UPR CHOP act: activators of apoptotic arm of unfolded protein response (CHOP). CHO-CHOP luciferase reporter, UPR activation, luminescence; percent of tunicamycin response over DMSO baseline. activation, % at 10 µM. 0.34% of 330,000 active;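 active means at 10 µM dose, activation of 40% or more, normalized to positive control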
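Dosing – one dose, 10 µM in 0.5% DMSO · System – CHO-CHOP cells, stable luciferase reporter of PERK-eIF2a-CHOP signalling · Input – 500 cells/well · Control set – tunicamycin 10 µg/mL final as positive, DMSO-only wells as negative · Timing – 6 h compound treatment, 37 °C · Measure – % activation vs tunicamycin · Technique – luminescence read with Steady-Glo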
B2AR ag: human beta-2 adrenergic receptor agonism by FAP; Am2.2-beta2AR cells, FAP receptor internalization, flow cytometry; response, % (test concentration not listed); 0.43% of 340,000 active; AID 504454;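 active means response above a set limit, near 3 SD of response in nonfluorescent compounds, cut at about 42% in these data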
Target sequence (P07550 whole entry, looked up): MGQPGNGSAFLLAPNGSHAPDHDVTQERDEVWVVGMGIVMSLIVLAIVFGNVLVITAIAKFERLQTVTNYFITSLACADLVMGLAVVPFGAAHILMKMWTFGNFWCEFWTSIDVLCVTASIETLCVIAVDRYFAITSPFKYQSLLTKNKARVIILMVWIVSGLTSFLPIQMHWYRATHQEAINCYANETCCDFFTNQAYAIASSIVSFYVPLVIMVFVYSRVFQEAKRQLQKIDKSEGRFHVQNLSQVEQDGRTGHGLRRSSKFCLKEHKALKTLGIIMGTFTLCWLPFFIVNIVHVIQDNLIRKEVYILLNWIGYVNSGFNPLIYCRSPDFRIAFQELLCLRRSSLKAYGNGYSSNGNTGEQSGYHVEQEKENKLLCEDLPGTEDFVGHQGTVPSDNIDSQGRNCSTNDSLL
MDM2 E3 inh: inhibitors of human Mdm2 E3 ubiquitin ligase. Q00987. cell-based MDM2 ubiquitination luciferase reporter, 2 h; 0 = plate control, 100 = twice control, blank-subtracted. signal enhancement, % at 5 µM. 0.11% of 210,000 active;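 active means signal enhancement of 30% or more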;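 further: luminescence tracks abundance of the self-degrading MDM2-luciferase fusion protein; higher signal means inhibition of MDM2 E3 ligase activity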
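Test system: stable mammalian line carrying autodegrading MDM2–luciferase fusion reporter; quantity: 2000 cells in each well; times: 4 h cell settling then 2 h compound exposure, 37 °C; detection: luminescence with SteadyLite reagent, 15 min at room temperature; evaluation: percent signal gain over controls, blank-subtracted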
XBP1 UPR activ: adaptive UPR (XBP1) activation | CHO-XBP1 luciferase reporter, IRE1-XBP1 UPR activation, luminescence; percent of tunicamycin response, DMSO as zero | activation, % at 20 µM | 0.33% of 330,000 active | AID 463104;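 active means versus positive control, 20 µM dose yields 30% or more activation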
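Material: CHO cell line with stable XBP1 luciferase reporter; buffer or medium: F12 medium containing 10% fetal bovine serum; compound: single point, 20 µM final compound, 1% DMSO; incubation: 6 h treatment, 37 °C; measured by: glow luminescence from Steady-Glo reagent; evaluation: activation, % of tunicamycin; control set: tunicamycin high, DMSO low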
Dynein transport: dynein cargo transport inhibition | 3617.4 mouse cells, GR-EGFP nuclear translocation imaging; test concentration mostly 20 µM; stimulated with dexamethasone, 1 µM; active compounds read low | z-score, hits read low | 0.47% of 220,000 active;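 active means plate z-score of nuclear minus cytoplasmic receptor signal below a set negative limit, without overly bright fluorescence or cell loss, cut at about -3.5 in these data, passing the limit was not always enough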;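 further: z-score of nuclear minus cytoplasmic ring GR-EGFP intensity difference per well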
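Also added – dexamethasone, 1.0 µM final · Buffer or medium – tet-free, stripped-serum medium · Schedule – induction 48 h, compound 1 h, agonist 30 min · Detection – formaldehyde fixation, Hoechst nuclear stain, 10x automated fluorescence imaging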
Mdm2 MdmX PPI: disrupts the human Mdm2-MdmX interaction | SaOS-2 split-luciferase Mdm2/MdmX complementation, luminescence | inhibition, % at 8 µM | 3% of 330,000 active | AID 485346;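 active means inhibition of at least 50% at 8 µM in the primary screen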
Dynein inh conf: dynein cargo transport inhibition, confirmation | shares compounds with Dynein transport | 3617.4 GR-EGFP nuclear translocation imaging, dexamethasone-induced | calls only at 20 µM | 69% of 1,000 active;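 active means inhibition of receptor movement into the nucleus at or above a set limit in both runs, with normal cell brightness and cell count; inconclusive means limit reached in only one run, brightness and count normal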;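 further: dexamethasone at 1 µM final in well for 30 min; nuclear minus cytoplasmic GR-EGFP mean intensity difference in channel 2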
Each line names hits and unclear results; the compound was inactive in the other large screens (follow-up assays come after a bar, where shown). In the library only some 3.7% were active in any assay of this set; here they are far more common.

COc1cc(/C=C/C(=O)c2ccc(C)c([N+](=O)[O-])c2)cc(OC)c1O	Dynein transport -3.8 | Dynein inh conf inconclusive
O=[N+]([O-])c1cccc(-c2nc(-c3cccs3)c(-c3cccs3)[nH]2)c1	none
COc1ccc(N/C=C/c2nc(SC)nnc2C)cc1	none | Dynein inh conf inactive
Cc1ccc(C(=O)/C=C/c2ccccc2[N+](=O)[O-])cc1	B2AR ag 63, Dynein transport -4.7 | Dynein inh conf active
O=C(O)C1(c2ccccc2)CCN(S(=O)(=O)c2ccc(Br)cc2)CC1	none (no result: MDM2 E3 inh, Dynein transport)
NC(=O)CN1C(=O)C(O)(CC(=O)/C=C\c2ccc3c(c2)OCO3)c2ccccc21 (stereo unspecified)	none
N#C/C(C(=O)c1ccccc1)=C1/SC=C(N)N1c1ccccc1	none (no result: UPR CHOP act, B2AR ag, XBP1 UPR activ, Mdm2 MdmX PPI) | Dynein inh conf inactive
CCN(c1ccccc1)S(=O)(=O)c1ccc(C(=O)Nc2ccncc2)cc1	none (no result: MDM2 E3 inh, Dynein transport)
CN1CCN(C2=CC3=CC(=C(C#N)C#N)CCC3CC2)CC1 (stereo unspecified)	Dynein transport -3.8 (no result: UPR CHOP act, XBP1 UPR activ, Mdm2 MdmX PPI) | Dynein inh conf inactive
O=C(CCSc1ccccn1)c1ccccc1	Dynein transport -4 | Dynein inh conf inactive
Cc1nn(C)c(C(=O)Sc2cccc(Cl)c2)c1[N+](=O)[O-]	Dynein transport -3.9 | Dynein inh conf active
O=C(COc1ccc([N+](=O)[O-])cc1)Nc1ccc2c(c1)nc1n2CCOC1	none (no result: MDM2 E3 inh, Dynein transport)
Cc1ccc(C(C)(C)NC(=O)C2CCC(=O)N(CC3CCCCC3)C2)cc1 (stereo unspecified)	none (no result: MDM2 E3 inh, Dynein transport)
O=C1/C(=C/c2ccc(N3CCCC3)cc2)NC(=S)N1C1CC1	none | Dynein inh conf active
CC(C)N1C(=O)/C(=C\c2nc3ccccc3c(=O)n2-c2ccccc2)c2ccccc21	Dynein transport -5 (no result: UPR CHOP act, XBP1 UPR activ, Mdm2 MdmX PPI) | Dynein inh conf active
Oc1cccc(/C=N/Nc2cc(N3CCOCC3)nc(N3CCOCC3)n2)c1	none
Cn1cc(Br)c(NC(=O)/C=C/C(=O)O)n1	Dynein transport -6.2 | Dynein inh conf active
CSCCCN1CCCC(CO)(Cc2ccccc2F)C1 (stereo unspecified)	none (no result: MDM2 E3 inh, Dynein transport)
N#CC(C#N)=C1C=C2C=C(N3CCOCC3)CCC2CC1 (stereo unspecified)	Dynein transport -7 (no result: UPR CHOP act, B2AR ag, XBP1 UPR activ, Mdm2 MdmX PPI) | Dynein inh conf active
Cc1ccc(C(=O)/C=C/c2ccccc2)o1	Dynein transport -3.7 | Dynein inh conf inconclusive
CCCCN(C(=O)c1ccc2c(c1)S(=O)(=O)N=C1CCCCCN12)c1c(N)n(CCCC)c(=O)[nH]c1=O	none (no result: MDM2 E3 inh, Dynein transport)
O=C1C[C@H]2[C@H](CO)[C@@H](OC(=O)c3ccc(-c4ccccc4)cc3)C[C@H]2O1	none
O=C(COc1ccc(/C=C\[N+](=O)[O-])cc1)N1CCOCC1	Dynein transport -5 | Dynein inh conf active
Cc1cc(C)cc(-n2ncc3c2CCCC3NC(=O)CN2CCCCC2=O)c1 (stereo unspecified)	none (no result: MDM2 E3 inh, Dynein transport)
O=C(CCN1Cc2ccccc2C1)c1ccc2c(c1)OCCO2	Dynein transport -3.6 | Dynein inh conf inconclusive
COc1ccc(COCC(O)CN2CCC(CN3C(=O)c4cccc5cccc(c45)C3=O)CC2)cc1OC (stereo unspecified)	none
C=CCn1c(SCCN)nnc1-c1cccc(S(=O)(=O)N2CCOCC2)c1	none (no result: UPR CHOP act, MDM2 E3 inh, XBP1 UPR activ, Dynein transport, Mdm2 MdmX PPI)
CCN1CCN(C2=CC3=CC(=C(C#N)C#N)CCC3CC2)CC1 (stereo unspecified)	Dynein transport -5.2 (no result: UPR CHOP act, XBP1 UPR activ, Mdm2 MdmX PPI) | Dynein inh conf active
O=C(/C=C/c1cccnc1)c1ccc([N+](=O)[O-])cc1	none (no result: MDM2 E3 inh, Dynein transport)
CC(C)(C)C(=O)Cn1ncc(Br)c(Br)c1=O	Dynein transport -4.4 (no result: UPR CHOP act, XBP1 UPR activ, Mdm2 MdmX PPI) | Dynein inh conf active
CCOc1ccc(N2C(=O)CC(Sc3n[nH]c(-c4ccccc4)n3)C2=O)cc1 (stereo unspecified)	Dynein transport -5.2 | Dynein inh conf inactive
CCOc1ccc(S(=O)(=O)Nc2cccc(C(=O)NCC3CCCO3)c2)cc1 (stereo unspecified)	none (no result: MDM2 E3 inh, Dynein transport)
Cc1nc2c(=O)n(C)c(=O)n(C)c2nc1Cl	Dynein transport -6.2 (no result: UPR CHOP act, XBP1 UPR activ, Mdm2 MdmX PPI) | Dynein inh conf active
CC1(C)CC(NC(=O)c2cc(S(=O)(=O)N3CCOCC3)ccc2Cl)CC(C)(C)N1	none (no result: MDM2 E3 inh, Dynein transport)
